In general, solubility refers to the dissolved amount per volume that the medium holds.

Values after ≈ are worked out from the molar mass of the structure shown. Active and inactive are the calls of the source.

A short description of data set [1]: Aqueous solubility of the compound in PBS buffer. It counts as physicochemical.
The nature of data set [2]: Permeability across apical to basolateral side in human Caco2 cells. It is filed as ADME, cell-based. The note with it: Caco-2, read-out: permeability. (Passage across Caco-2 layers is used to estimate intestinal permeability.)
Data set [3] has as its target Neuronal acetylcholine receptor subunit alpha-7 (Homo sapiens) (UniProt P36544). The data set is described as follows: Positive allosteric modulation of human alpha7 nAChR expressed in Xenopus laevis oocytes assessed as acetyl choline-evoked currents at 10 uM at -80 mV holding potential prtreated for 2 mins followed by co-treatment with acetyl choline by electrophysiology method relative to acetyl choline. It is filed as cell-based. In short, it runs like this: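 Defolliculated Xenopus laevis oocytes were injected with 5 ng α7 cRNA and recorded 2–3 days later at 22°C, -80 mV. Compound (10 μM) was bath-preapplied for 2 min, then co-applied with 200 μM ACh by fast pipette application for 0.6 s. Peak current is expressed relative to the ACh-alone control (100%).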

The test system of data set [4] is Rattus norvegicus. The data set is described as follows: Analgesic activity in CFA-induced paw inflammation Wistar rat model assessed as increase in paw withdrawal latency at 10 mg/kg, iv administered at 24 hrs post CFA injection measured at 30 mins post compound administration. It counts as functional, organism-based. In short, it runs like this: (§1)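 Male Wistar rats (250–300 g). CFA emulsion (1:1 oil/saline, 0.5 mg/ml, 50 μl) was injected intraplantar into the hind paw. 24 h later, compound was dissolved in DMSO, diluted in 0.9% saline (final DMSO 2,5%) and given iv at 10 mg/kg in 0,5 ml. Paw withdrawal latency was measured on a dynamic plantar aesthesiometer (ramp 2.5 g/s, 50 g cutoff), as the mean of three readings per time point, for up to 4 h; n ≥ 6 rats/group, two-way ANOVA with Bonferroni.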

Data set [5] has as its system Rattus norvegicus. Kind of data set: Analgesic activity in CFA-induced paw inflammation Wistar rat model assessed as increase in paw withdrawal latency at 10 mg/kg, iv administered at 24 hrs post CFA injection measured at 1 hr post compound administration. It counts as functional, organism-based. In short, it runs like this:
as §1

Neuronal acetylcholine receptor subunit alpha-7 (Homo sapiens), sequence (P36544 whole entry): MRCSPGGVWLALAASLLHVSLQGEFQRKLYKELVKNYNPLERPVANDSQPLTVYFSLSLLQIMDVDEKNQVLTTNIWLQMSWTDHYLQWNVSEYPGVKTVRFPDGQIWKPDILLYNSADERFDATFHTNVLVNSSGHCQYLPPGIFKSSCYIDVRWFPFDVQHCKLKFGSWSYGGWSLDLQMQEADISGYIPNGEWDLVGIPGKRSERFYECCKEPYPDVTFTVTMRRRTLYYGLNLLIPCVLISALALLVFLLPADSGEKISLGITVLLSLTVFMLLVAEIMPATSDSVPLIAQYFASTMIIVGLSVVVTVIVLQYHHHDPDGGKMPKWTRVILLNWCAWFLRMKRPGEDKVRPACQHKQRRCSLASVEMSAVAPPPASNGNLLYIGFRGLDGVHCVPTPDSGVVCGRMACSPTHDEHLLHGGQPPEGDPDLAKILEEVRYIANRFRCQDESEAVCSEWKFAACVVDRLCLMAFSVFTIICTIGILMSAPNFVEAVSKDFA

Consider `O=C(CCc1ccc(O)cc1)c1cc(O)ccc1O`, for which the solubility in data set [1] (PBS buffer, read-out: solubility) is 160 µM (≈ 41.3 µg/mL). Moreover, the Papp A→B in data set [2] worked out at 33.5 ×10⁻⁶ cm/s. For the same compound, the Activity in data set [3] came out at 666%.
For `O=C(CCc1ccc(O)cc1O)c1cc(O)ccc1O`, in data set [3], the Activity was determined as 989%.
With `Br.CC(C)C(N)C(=O)NC(C(=O)Oc1ccc(CCC(=O)c2cc(O)ccc2O)cc1)C(C)C` (stereo in doubt), the result with Rattus norvegicus [4] was Active. Moreover, the solubility entry in data set [1] (buffer) is “Soluble”. Also, the Activity in data set [3] is 14.7%. Further, in the data set on Rattus norvegicus [5], the result was inactive.
For `Br.CC(C)C(N)C(=O)N1CCC[C@H]1C(=O)NC(C(=O)Oc1ccc(CCC(=O)c2cc(O)ccc2O)c(O)c1)C(C)C` (stereo in doubt), the solubility entry in data set [1] (buffer) was “Soluble”. Moreover, the Activity in data set [3] was determined as 25.3%.
In the case of `CC(C)C(N)C(=O)N1CCC[C@H]1C(=O)NC(C(=O)Oc1ccc(CCC(=O)c2cc(O)ccc2O)cc1)C(C)C` (stereo in doubt), the Activity in data set [3] is 24.7%. In the data set with Rattus norvegicus [5], the outcome was Active.
Take `CC(C)C(N)C(=O)NC(C(=O)Oc1ccc(/C=C/C(=O)c2cc(O)ccc2O)c(O)c1)C(C)C` (stereo in doubt): the Activity in data set [3] was found to be 24.5%.
The same measure, in the same setting: for `CC(C)C(N)C(=O)NC(C(=O)Oc1ccc(CCC(=O)c2cc(O)ccc2O)c(O)c1)C(C)C` (stereo in doubt) the value was 26.7%.

For the origin of these results see ChEMBL document CHEMBL4138200, “Amino acid and peptide prodrugs of diphenylpropanones positive allosteric modulators of α7 nicotinic receptors with analgesic activity” (Eur J Med Chem, 2018).
